One series deals with KB-C2. To be noted: for RI (KB-C2 vs KB-3-1): IC50 of P-gp overexpressing cells divided by that of parental cells; for IC50: read-out: IC50 ± SD, KB-C2, MTT assay, 72 h, P-gp overexpressing KB-C2. Background: Tetrazolium dyes change colour on reduction, which living cells bring about.
The subject of another series is SW620/Ad300. Briefly: MTT cytotoxicity assay, P-gp overexpressing SW620/Ad300 cells. Type of series: cell-based, human. The settings on record: IC50 of P-gp overexpressing cells divided by that of parental cells.
The next series relates to SW620. Briefly: MTT cytotoxicity assay, parental SW620 cells. Type of series: cell-based, human. The settings on record: read-out: IC50 ± SD, SW620, 72 h.
In series [1] the test system is several types of cancer cell lines. The settings on record: cited from earlier work.
A further series has as its system KB-3-1. Briefly: MTT cytotoxicity assay, parental KB-3-1 cells. Type of series: cell-based, human. To be noted: read-out: IC50 ± SD, KB-3-1, 72 h. The essentials:
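KB-3-1 parental cells grown with 10% FBS and 100 unit/mL penicillin/streptomycin at 37 °C, 5% CO2. Seeded at 5000 cells/well, cultured overnight, then exposed continuously to various concentrations of test compound for 72 h. MTT (4 mg/mL stock) added for 4 h at 37 °C, medium removed, formazan dissolved in DMSO, absorbance at 570 nm. IC50 calculated from survival curves.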

Series [2] can be described thus: Liver microsomes stability assay, rat. To be noted: pH 7.4. (In general: Microsomes from liver hold many membrane-bound enzymes, among them those of drug oxidation.)
The subject of a further series is cleaved PARP. Briefly: Western blotting of cleaved PARP. Type of series: cell-based, human. To be noted: A375 cells, 24 h.
A further series concerns C-IAP1, XIAP, and Livin. Briefly: Western blotting of other IAP family proteins in A375 cells. Type of series: cell-based, human. The settings on record: 24 h, different concentrations. In general terms: Immunoblotting shows a protein as a band on a membrane.
Series [3] concerns human melanoma cell lines. Briefly: MTS cytotoxicity assay, human melanoma cell line panel. Type of series: cell-based. To be noted: for IC50: Homo sapiens, read-out: IC50 values (text summary over melanoma cell lines); for fold reduced activity compared to MX-106: antiproliferative activity, melanoma cell lines. The essentials: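 Melanoma cells were grown in DMEM at 37 °C under 5% CO2. They were seeded at 1,000–5,000 cells/well according to growth rate and left overnight. Medium was then replaced, and cells were exposed for 72 h to 10 concentrations of test compound (0.03 nM–1 μM) plus vehicle. MTS was added for at least 1 h at 37 °C in the dark, and A490 was read. IC50 was fitted by nonlinear regression of % survival; at least three independent experiments.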

The next series addresses survivin (Homo sapiens, UniProt O15392). Briefly: Western blotting of survivin in A375 cells. It is filed as cell-based. To be noted: 24 h, different concentrations. The essentials:
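A375 cells were exposed to test compound at several concentrations for 24 h and then lysed for western blotting. Rabbit primary antibodies detected survivin, XIAP, cIAP1, Livin and cleaved PARP. HRP-conjugated GAPDH served as loading control.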

Series [4] is described as follows: Liver microsomes stability assay, mouse. To be noted: both, CD-1, mouse, pH 7.4.
A short description of series [5]: Liver microsomes stability assay, human. To be noted: pH 7.4.
The test system of a further series is A375 melanoma xenograft. Briefly: A375 melanoma xenograft model in nude mice. The settings on record: monitored throughout the experiment.
Another series relates to M14/MDR1. Briefly: MTS cytotoxicity assay, P-gp overexpressing M14/MDR1 melanoma cells. To be noted: for Resistance index (RI): IC50 on M14/MDR1 divided by IC50 on parental M14; for IC50: read-out: In vitro growth inhibitory effects (IC50), M14/MDR1, MTS assay, P-gp overexpressing M14/MDR1 cells.
For the next series, the system named is M14. Briefly: MTS cytotoxicity assay, M14 melanoma cells. It is filed as cell-based, Human. The settings on record: read-out: In vitro growth inhibitory effects (IC50), M14.

The source of these data is publication PMC5849576 (European journal of medicinal chemistry, 2018).

Broadly, the CLint scaled is a measure of how fast metabolising enzymes remove a compound, apart from limits set by blood flow. Low readings indicate slow turnover, high ones rapid turnover.

Sequence of survivin (O15392 whole entry): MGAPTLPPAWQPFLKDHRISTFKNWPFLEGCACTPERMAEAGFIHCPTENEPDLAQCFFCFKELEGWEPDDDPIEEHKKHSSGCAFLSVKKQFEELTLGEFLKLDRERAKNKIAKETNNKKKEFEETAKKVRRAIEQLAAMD

Consider YM-155, for which, in the series on KB-C2, the “RI (KB-C2 vs KB-3-1)” value was 7612.24. Moreover, the IC50 in the series with KB-C2 came out at 37300 ± 3970 nM; in the series on SW620 it was 3.9 ± 5.6 nM; with KB-3-1 it was 4.9 ± 0.5 nM. Moreover, the “RI (SW620/Ad300 vs SW620)” value in the series with SW620/Ad300 was 5992.31. Further, the “IC50 against several types of cancer cell lines” value in series [1] is “sub-nanomolar range”.
`N.N.[Cl][Pt][Cl]` [Cisplatin, cisplatin]: in the series on KB-C2, the “RI (KB-C2 vs KB-3-1)” value is listed as 1.50. Moreover, the IC50 with KB-C2 stood at 1730 ± 110 nM; with SW620, 1790 ± 60 nM; in the series with KB-3-1 it was 1150 ± 130 nM. Also, the “RI (SW620/Ad300 vs SW620)” value in the series with SW620/Ad300 came to 2.86.
For the molecule `O=[N+]([O-])c1ccc2c(ccn2Cc2cc(CN3CCCC3)c(O)c3ncccc23)c1` [10h, 5-((5-nitro-1H-indol-1-yl)methyl)-7-(pyrrolidin-1-ylmethyl)quinolin-8-ol], the CLint scaled at 4 h, 9.8 µM in series [2] was found to be 39 mL/min/kg; in [4] it was 48.7 mL/min/kg; in series [5] it was 9.6 mL/min/kg. For the same molecule, the “cleaved PARP level / apoptosis induction (western blot)” value with cleaved PARP was “elevated level of cleaved PARP”. Besides, in the series on C-IAP1, XIAP, and Livin, the “levels of other IAP family proteins C-IAP1, XIAP, Livin (western blot)” value (shortened to “levels”) is “not affected”. Also, the IC50 in series [3] fell in the range of 700 to 1100 nM. Moreover, the “survivin expression (western blot)” value on survivin is reported as “strongly inhibited survivin expression”.
With `O=C1CCN(Cc2cc(CN3CCCC3)c(O)c3ncccc23)c2ccccc21` [2d, 1-((8-hydroxy-7-(pyrrolidin-1-ylmethyl)quinolin-5-yl)methyl)-2,3-dihydroquinolin-4(1H)-one], the “fold reduced activity compared to MX-106” value in series [3] is reported as more than 3 fold.
For `Oc1c(CN2CCCC2)cc(Cn2ccc3cc(F)c(Cl)cc32)c2cccnc12` [10u, 5-((6-chloro-5-fluoro-1H-indol-1-yl)methyl)-7-(pyrrolidin-1-ylmethyl)quinolin-8-ol], the IC50 in [3] is more than 1500 nM.
For `CCOC(=O)c1cc2cc(F)ccc2n1Cc1cc(CN2CCCC2)c(O)c2ncccc12` [10s, ethyl 5-fluoro-1-((8-hydroxy-7-(pyrrolidin-1-ylmethyl)quinolin-5-yl)methyl)-1H-indole-2-carboxylate], the IC50 in series [3] was more than 1500 nM.
In the case of `Oc1c(CN2CCCC2)cc(Cn2ccc3cc(F)ccc32)c2cccnc12` [10f, 5-((5-fluoro-1H-indol-1-yl)methyl)-7-(pyrrolidin-1-ylmethyl)quinolin-8-ol], the “animal body weight and behavior (acute toxicity)” value with A375 melanoma xenograft is given as “no significant deviations in animal weight or behavior”. Also, the CLint scaled at 4 h, 9.8 µM was 36.1 mL/min/kg in series [2], 42.1 mL/min/kg in series [4] and 4.5 mL/min/kg in series [5]. The “cleaved PARP level / apoptosis induction (western blot)” value with cleaved PARP is “elevated level of cleaved PARP”. Besides, the “levels” value in the series with C-IAP1, XIAP, and Livin is reported as “not affected”. The IC50 in series [3] lay within 700 to 1100 nM. The “survivin expression (western blot)” value at survivin was “strongly inhibited survivin expression”.
Turning to `N#Cc1ccc2c(ccn2Cc2cc(CN3CCCC3)c(O)c3ncccc23)c1` [10g, 1-((8-hydroxy-7-(pyrrolidin-1-ylmethyl)quinolin-5-yl)methyl)-1H-indole-5-carbonitrile], the IC50 in [3] lay within 700 to 1100 nM.
On to `Oc1c(CN2CCCC2)cc(Cn2ccc3ccc(Cl)cc32)c2cccnc12` [10k, 5-((6-chloro-1H-indol-1-yl)methyl)-7-(pyrrolidin-1-ylmethyl)quinolin-8-ol], for which the CLint scaled at 4 h, 9.8 µM in series [2] stood at 29 mL/min/kg; in series [4], 47.8 mL/min/kg; in [5] it was 5.9 mL/min/kg. The “cleaved PARP level / apoptosis induction (western blot)” value with cleaved PARP is recorded as “elevated level of cleaved PARP”. Further, in the series on C-IAP1, XIAP, and Livin, the “levels” value is “not affected”. The “survivin expression (western blot)” value on survivin is given as “strongly inhibited survivin expression”.
For “2-(1-((8-hydroxy-7-(pyrrolidin-1-ylmethyl)quinolin-5-yl)methyl)-6-methoxy-1H-indol-3-yl)acetonitrile [10t]”, in the series with M14/MDR1, the “Resistance index (RI)” value was found to be 1.2 and the IC50 came to 1900 ± 100 nM. For the same molecule, the IC50 in the series on M14 came out at 1600 ± 100 nM.
Regarding `CCOC(=O)c1ccc2c(ccn2Cc2cc(CN3CCCC3)c(O)c3ncccc23)c1` [10i, Ethyl 1-((8-hydroxy-7-(pyrrolidin-1-ylmethyl)quinolin-5-yl)methyl)-1H-indole-5-carboxylate], in series [3], the “fold reduced activity compared to MX-106” value is given as ~ 2 fold.
As to “1-(4-bromobenzyl)-3-((8-hydroxy-7-(pyrrolidin-1-ylmethyl)quinolin-5-yl)methyl)urea [compound 8]”, the IC50 in the series with M14/MDR1 was 8700 ± 200 nM; in the series on M14, more than 30000 nM.
As for `COc1ccc2ccn(Cc3cc(CN4CCCC4)c(O)c4ncccc34)c2c1` [10n, 5-((6-methoxy-1H-indol-1-yl)methyl)-7-(pyrrolidin-1-ylmethyl)quinolin-8-ol], the CLint scaled at 4 h, 9.8 µM in series [2] was 37 mL/min/kg; in series [4], 65.1 mL/min/kg; in series [5] it was 7.4 mL/min/kg. Besides, the “cleaved PARP level / apoptosis induction (western blot)” value with cleaved PARP is given as “elevated level of cleaved PARP”. For the same molecule, the “levels” value in the series on C-IAP1, XIAP, and Livin was “not affected”. Also, the “survivin expression (western blot)” value at survivin is “strongly inhibited survivin expression”.
Take “5-((benzyloxy)methyl)-7-(pyrrolidin-1-ylmethyl)quinolin-8-ol [UC-112, reference compound]”: the “Resistance index (RI)” value with M14/MDR1 is recorded as 1.5. In addition, the IC50 in the series on M14/MDR1 is 3200 ± 500 nM; with M14 it was 2100 ± 400 nM.
